For 16 compounds, IC50 and Ratio IC50 results are on record in ChEMBL document CHEMBL1144528, “Synthesis of 8-thiabicyclo[3.2.1]octanes and their binding affinity for the dopamine and serotonin transporters” (Bioorg Med Chem, 2007).

The target in experiment [1] is Sodium-dependent serotonin transporter (Macaca mulatta, UniProt Q9MYX0). The experiment in a line: Displacement of [3H]citalopram from SERT in rhesus monkey caudate-putamen. The experiment is classed as tissue-based. In outline: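 Caudate-putamen membranes from rhesus or cynomolgus monkey (4 mg original wet weight/mL) in 50 mM Tris·HCl pH 7.4 with 100 mM NaCl. Incubated with 1 nM [3H]citalopram and a range of test drug concentrations for 2 h at 0-4 °C. Filtered over glass fibre filters pre-soaked in 0.1% polyethyleneimine, then scintillation counted. IC50 is the mean of ≥2 independent experiments in different brains, each in triplicate.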
Sodium-dependent serotonin transporter, sequence (Q9MYX0 whole entry): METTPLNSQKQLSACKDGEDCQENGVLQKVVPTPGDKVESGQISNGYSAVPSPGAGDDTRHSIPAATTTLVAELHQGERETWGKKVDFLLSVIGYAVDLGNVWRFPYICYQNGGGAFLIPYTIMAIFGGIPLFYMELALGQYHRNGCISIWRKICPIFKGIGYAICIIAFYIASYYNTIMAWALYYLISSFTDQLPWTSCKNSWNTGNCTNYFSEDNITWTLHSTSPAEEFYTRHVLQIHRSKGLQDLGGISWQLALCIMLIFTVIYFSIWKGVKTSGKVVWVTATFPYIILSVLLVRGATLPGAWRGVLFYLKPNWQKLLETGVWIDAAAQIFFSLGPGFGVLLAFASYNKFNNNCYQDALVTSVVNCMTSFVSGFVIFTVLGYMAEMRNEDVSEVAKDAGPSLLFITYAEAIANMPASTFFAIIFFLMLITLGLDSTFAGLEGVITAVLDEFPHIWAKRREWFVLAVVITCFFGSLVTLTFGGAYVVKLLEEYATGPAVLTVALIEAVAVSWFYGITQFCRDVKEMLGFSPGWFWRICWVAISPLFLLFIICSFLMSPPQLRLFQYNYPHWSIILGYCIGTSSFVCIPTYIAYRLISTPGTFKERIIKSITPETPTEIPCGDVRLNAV
On the technique in general: Displacement assays read how much labelled ligand stays bound in the presence of the test substance.

The next experiment is filed under the species Macaca mulatta. In words: Selectivity for rhesus monkey DAT over rhesus monkey SERT. In short, it runs like this: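 Ratio of SERT IC50 ([3H]citalopram binding) to DAT IC50 ([3H]WIN35,428 binding), both measured in monkey caudate-putamen membranes.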
A further experiment concerns the target Transporter (Macaca mulatta, UniProt Q7JHP9). The experiment in a line: Displacement of [3H]WIN-35428 from DAT in rhesus monkey caudate-putamen. It counts as tissue-based. In short, it runs like this: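 Rhesus or cynomolgus caudate-putamen membranes (4 mg original wet weight/mL) in 50 mM Tris·HCl pH 7.4, 100 mM NaCl. Incubated 2 h at 0-4 °C with 0.3 nM [3H]WIN35,428 and a range of drug concentrations. Filtered on 0.1% BSA-soaked glass fibre filters and scintillation counted. Nonspecific binding defined with 30 μM (-)-cocaine. IC50 is the mean of ≥2 experiments in different brains, each in triplicate.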

SMILES strings stand for the structures. Bounds are passed on as bounds.

Transporter, sequence (Q7JHP9 whole entry): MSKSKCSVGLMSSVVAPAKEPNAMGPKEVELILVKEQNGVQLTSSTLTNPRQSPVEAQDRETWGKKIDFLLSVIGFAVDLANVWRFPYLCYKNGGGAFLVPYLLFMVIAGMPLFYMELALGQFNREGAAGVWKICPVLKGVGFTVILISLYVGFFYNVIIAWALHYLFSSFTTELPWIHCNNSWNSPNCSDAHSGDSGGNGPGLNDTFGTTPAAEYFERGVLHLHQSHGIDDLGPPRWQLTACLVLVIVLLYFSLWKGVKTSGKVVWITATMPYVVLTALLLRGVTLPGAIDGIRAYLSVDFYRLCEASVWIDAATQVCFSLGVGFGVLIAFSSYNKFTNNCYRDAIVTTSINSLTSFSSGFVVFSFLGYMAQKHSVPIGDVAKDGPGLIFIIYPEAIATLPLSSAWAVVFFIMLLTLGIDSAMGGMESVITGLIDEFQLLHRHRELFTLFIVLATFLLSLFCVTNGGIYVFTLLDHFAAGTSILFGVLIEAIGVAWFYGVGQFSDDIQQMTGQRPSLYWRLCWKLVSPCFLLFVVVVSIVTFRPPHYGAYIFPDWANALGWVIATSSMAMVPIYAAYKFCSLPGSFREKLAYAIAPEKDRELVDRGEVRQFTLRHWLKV

For the compound `COC(=O)[C@@H]1C2CCC(C[C@H]1c1ccc(Cl)c(Cl)c1)O2` (stereo partly drawn), the 50% inhibitory concentration (IC50) (commonly the concentration that inhibits the measured activity by half) in experiment [1] came out at 64.5 nM; at Transporter, 3.1 nM. Further, the Ratio IC50 in the experiment listed under Macaca mulatta was 21.

`COC(=O)[C@@H]1C2CCC(C[C@@H]1c1ccc(Cl)c(F)c1)S2` (stereo partly drawn): the results for the IC50 (in experiment [1]; on Transporter) were 17 nM and 6 nM, respectively. Also, the Ratio IC50 in the experiment filed under Macaca mulatta was 3.

Consider `COC(=O)C1=C(c2ccc(Cl)c(Cl)c2)CC2CCC1C2` (stereo not drawn), for which the half-maximal inhibitory concentration (IC50) amounted to 5160 nM in experiment [1] and 7.1 nM at Transporter. In addition, the Ratio IC50 in the experiment listed under Macaca mulatta was determined as 727.

With `COC(=O)[C@@H]1C2CCC(C[C@H]1c1ccc(Br)cc1)[S+]2[O-]` (stereo partly drawn), the IC50 in experiment [1] is more than 24000 nM; at Transporter it was 14 nM. Further, the Ratio IC50 in the experiment listed under Macaca mulatta is more than 1710.

For the compound `COC(=O)C1=C(c2ccc(I)cc2)CC2CCC1S2` (stereo not drawn), the IC50 in experiment [1] is more than 8000 nM; on Transporter, 6.7 nM. In addition, the Ratio IC50 in the experiment listed under Macaca mulatta is more than 1300.

For `COC(=O)[C@@H]1C2CCC(C[C@H]1c1ccc(F)c(F)c1)[S+]2[O-]` (stereo partly drawn), the half-inhibitory concentration (IC50) in experiment [1] is more than 69000 nM; on Transporter, 89 nM. In addition, the Ratio IC50 in the experiment listed under Macaca mulatta is more than 775.

On to `COC(=O)[C@@H]1C2CCC(C[C@H]1c1ccc(Cl)c(Cl)c1)[S+]2[O-]` (stereo partly drawn), for which the 50% inhibitory concentration (IC50) in experiment [1] is more than 3000 nM; on Transporter, 7.8 nM. Moreover, in the experiment filed under Macaca mulatta, the Ratio IC50 was more than 346.

For the compound `COC(=O)C1=C(c2ccc(F)c(Cl)c2)CC2CCC1S2` (stereo not drawn), the IC50 in experiment [1] is more than 6000 nM; on Transporter it was 7.6 nM. In addition, the Ratio IC50 in the experiment listed under Macaca mulatta is more than 789.

On to `COC(=O)C1=C(c2ccc(Cl)c(Cl)c2)CC2CC[C@H]1S2`, for which the half-inhibitory concentration (IC50) in experiment [1] worked out at 2600 nM; on Transporter it was 2.5 nM. For the same compound, in the experiment listed under Macaca mulatta, the Ratio IC50 amounted to 1040.

On to `COC(=O)C1=C(c2ccccc2)CC2CCC1[S+]2[O-]` (stereo not drawn), for which the IC50 in experiment [1] was more than 10000 nM; on Transporter, 6000 nM. In the experiment filed under Macaca mulatta, the Ratio IC50 was more than 1.6.

Consider `COC(=O)[C@@H]1C2CCC(C[C@@H]1c1ccc(Cl)c(Cl)c1)O2` (stereo partly drawn), for which the half-maximal inhibitory concentration (IC50) in experiment [1] is 6.5 nM; on Transporter it was 3.3 nM. For the same compound, the Ratio IC50 in the experiment listed under Macaca mulatta was 2.

As for `COC(=O)[C@@H]1C2CCC(C[C@H]1c1ccc3ccccc3c1)S2` (stereo partly drawn), the IC50 in experiment [1] was determined as 36 nM; at Transporter it was 8 nM. In addition, in the experiment filed under Macaca mulatta, the Ratio IC50 amounted to 4.5.

Turning to `COC(=O)[C@@H]1C2CCC(C[C@H]1c1ccc(F)cc1)S2` (stereo partly drawn), the half-inhibitory concentration (IC50) in experiment [1] is more than 11000 nM; at Transporter, 59 nM. The Ratio IC50 in the experiment listed under Macaca mulatta was more than 186.

Take `COC(=O)[C@@H]1C2CCC(C[C@@H]1c1ccc(Cl)c(Cl)c1)S2` (stereo partly drawn): the IC50 in experiment [1] worked out at 8 nM; on Transporter, 5.7 nM. Besides, the Ratio IC50 in the experiment listed under Macaca mulatta is 1.5.

For `COC(=O)[C@@H]1C2CCC(C[C@H]1c1ccccc1)[S+]2[O-]` (stereo partly drawn), the results for the IC50 (in experiment [1]; at Transporter) were 100000 nM and 1000 nM, respectively. Besides, in the experiment filed under Macaca mulatta, the Ratio IC50 is 100.

In the case of `COC(=O)[C@@H]1C2CCC(C[C@H]1c1ccc(Cl)c(F)c1)S2` (stereo partly drawn), the IC50 in experiment [1] turned out to be 702 nM; at Transporter it was 7 nM. Also, the Ratio IC50 in the experiment listed under Macaca mulatta worked out at 100.
